ChEMBL document CHEMBL4024803, “New Steroidal 4-Aminoquinolines Antagonize Botulinum Neurotoxin Serotype A in Mouse Embryonic Stem Cell Derived Motor Neurons in Postintoxication Model” (J Med Chem, 2018)

Tests used:
[1] = target: Botulinum neurotoxin type A (Clostridium botulinum) (UniProt P0DPI0); experiment: Inhibition of Clostridium botulinum BoNT/A holotoxin-mediated SNAP-25 cleavage in mouse HBG3 cell-derived motor neurons assessed as full length of SNAP-25 at 20 uM preincubated for 30 mins followed by intoxication measured after 4 hrs by Western blot method relative to control; parameters: scale not given: the % may be the effect or the level left
[2] = target: Botulinum neurotoxin type A (Clostridium botulinum) (UniProt P0DPI0); experiment: Inhibition of Clostridium botulinum BoNT/A light chain at 20 uM using P39 as substrate preincubated for 10 mins followed by substrate addition measured after 10 mins by HPLC method relative to control
Procedure, shortened: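 Purified BoNT/A light chain (20 nM) with 0.2 mg/mL BSA in 50 mM HEPES pH 7.4, preincubated with compound for 10 min at room temperature. Cleavage fragments were separated by reversed-phase HPLC (214/280 nm). Percent inhibition was taken from fragment peak areas with vs without compound. Mean of three experiments.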

[3] = target: Botulinum neurotoxin type A (Clostridium botulinum) (UniProt P0DPI0); experiment: Inhibition of Clostridium botulinum BoNT/A holotoxin-mediated SNAP-25 cleavage in mouse HBG3 cell-derived motor neurons preincubated for 30 mins followed by intoxication measured after 4 hrs by Western blot method
[4] = target: Botulinum neurotoxin type A (Clostridium botulinum) (UniProt P0DPI0); experiment: Inhibition of Clostridium botulinum BoNT/A holotoxin-mediated SNAP-25 cleavage in mouse HBG3 cell-derived motor neurons assessed as full length of SNAP-25 at 10 uM preincubated for 30 mins followed by intoxication measured after 4 hrs by Western blot method relative to control; parameters: scale not given: the % may be the effect or the level left
[5] = Distribution co-efficient, log D of the compound at pH 10 by reversed-phase thin-layer chromatographic method; format: physicochemical; conditions: buffer
Procedure, shortened: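 Reversed-phase thin-layer chromatography at pH 10, mobile phase acetone/NH3/H2O (85/5/10).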

[6] = target: Botulinum neurotoxin type A (Clostridium botulinum, UniProt P0DPI0); experiment: (§1) Inhibition of Clostridium botulinum BoNT/A light chain using P39 as substrate preincubated for 10 mins followed by substrate addition measured after 10 mins by HPLC method
[7] = target: Botulinum neurotoxin type A (Clostridium botulinum) (UniProt P0DPI0); experiment: as §1
[8] = target: Botulinum neurotoxin type A (Clostridium botulinum) (UniProt P0DPI0); experiment: Inhibition of Clostridium botulinum BoNT/A holotoxin-mediated SNAP-25 cleavage in mouse HBG3 cell-derived motor neurons assessed as full length of SNAP-25 at 20 uM treated at 30 mins post intoxication by Western blot method relative to control; parameters: scale not given: the % may be the effect or the level left
[9] = target: Botulinum neurotoxin type A (Clostridium botulinum) (UniProt P0DPI0); experiment: Inhibition of Clostridium botulinum BoNT/A holotoxin-mediated SNAP-25 cleavage in mouse HBG3 cell-derived motor neurons assessed as full length of SNAP-25 at 20 uM treated at 60 mins post intoxication by Western blot method relative to control; parameters: scale not given: the % may be the effect or the level left
[10] = Distribution co-efficient, log D of the compound at pH 1 by reversed-phase thin-layer chromatographic method; format: physicochemical; conditions: buffer
Procedure, shortened: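 Reversed-phase thin-layer chromatography at pH 1, mobile phase MeOH/HCl (70/30).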

Row | Structure (SMILES) | Activity [1] [%] | inhibition [2] [%] | inhibition [3] | Activity [4] [%] | chromatographic logD [5] | IC50 [6] [µM] | inhibition [7] | Activity [8] [%] | Activity [9] [%] | chromatographic logD [10]
1 | CC(CCNCC12CC3CC(CC(C3)C1)C2)Nc1c(F)cnc2cc(Cl)ccc12 (stereo unspecified) | 35 | 15 | Dose-dependent effect | 31 | 3.24 |  |  |  |  | 
2 | CC(=O)O[C@H]1C[C@H]2[C@@H]([C@H](OC(C)=O)C[C@@H]3C[C@H](NCCCCCCNc4ccnc5cc(Cl)ccc45)CC[C@@]32C)[C@@H]2CC[C@H]([C@H](C)CCCNCCCCCCNc3ccnc4cc(Cl)ccc34)[C@@]12C | 84 | 90 | Dose-dependent effect | 70 |  | 12.4 | Dose-dependent effect | 36 | 20 | 
3 | N#Cc1ccc2scc(-c3ccc(CNCCCCNc4ccnc5ccccc45)cc3)c2c1 | 26 | 84 | Dose-dependent effect | 21 | 3.67 | 4.6 | Dose-dependent effect |  |  | 
4 | N#Cc1ccc(-c2ccc(-c3cccc(CNCCCCCCNc4ccnc5ccccc45)c3)s2)cc1 | 71 | 68 | Dose-dependent effect | 46 |  | 8.7 | Dose-dependent effect |  |  | 3.08
5 | CC(CCNCCC12CC3CC(CC(C3)C1)C2)Nc1ccnc2ccccc12 (stereo unspecified) |  | 42 |  |  |  |  |  |  |  | 
6 | CC(CCNCCC12CC3CC(CC(C3)C1)C2)Nc1c(F)cnc2ccccc12 (stereo unspecified) | 32 |  | Dose-dependent effect | 30 | 4.13 |  |  |  |  | 
7 | N#Cc1ccc(-c2ccc(-c3ccc(CNCCCCNc4ccnc5ccccc45)cc3)s2)cc1 | 39 | 67 | Dose-dependent effect | 18 |  | 9.3 | Dose-dependent effect |  |  | 2.93
8 | N#Cc1ccc(-c2ccc(-c3ccc(CNCCNc4ccnc5cc(Cl)ccc45)cc3)s2)cc1 |  | 36 |  |  |  |  |  |  |  | 
9 | Fc1ccc2scc(-c3ccc(CNCCCCNc4ccnc5ccccc45)cc3)c2c1 |  | 34 |  |  |  |  |  |  |  | 
10 | CC(CCCNCc1ccc(-c2csc3ccc(C#N)cc23)cc1)Nc1ccnc2ccccc12 (stereo unspecified) | 53 | 61 | Dose-dependent effect | 34 | 3.67 | 10.2 | Dose-dependent effect |  |  | 
11 | N#Cc1ccc2c(-c3ccc(CNCCCCNc4ccnc5ccccc45)cc3)csc2c1 |  | 23 |  |  |  |  |  |  |  | 
12 | CN(CCCNc1ccnc2ccccc12)CCC12CC3CC(CC(C3)C1)C2 |  | 31 |  |  |  |  |  |  |  | 
13 | CN(CCCCCCNc1ccnc2ccccc12)Cc1ccc(-c2ccc(-c3ccc(C#N)cc3)s2)cc1 |  | 55 |  |  |  |  |  |  |  | 
14 | CC(CCCN(C)Cc1ccc(-c2csc3ccc(F)cc23)cc1)Nc1ccnc2ccccc12 (stereo unspecified) |  | 48 |  |  |  |  |  |  |  | 
15 | CC(CCNCC12CC3CC(CC(C3)C1)C2)Nc1c(F)cnc2ccccc12 (stereo unspecified) | 23 |  | Dose-dependent effect | 24 | 3.09 |  |  |  |  | 
16 | N#Cc1ccc(-c2ccc(-c3ccc(CNCCCCCCNc4ccnc5cc(Cl)ccc45)cc3)s2)cc1 |  | 30 |  |  |  |  |  |  |  | 
17 | CC(=O)O[C@H]1C[C@H]2[C@@H]([C@H](OC(C)=O)C[C@@H]3C[C@H](N)CC[C@@]32C)[C@@H]2CC[C@H]([C@H](C)CCCNC(C)CCCNc3ccnc4ccccc34)[C@@]12C (mixture of isomers) | 87 | 75 | Dose-dependent effect | 86 |  | 3 | Dose-dependent effect | 50 | 22 | 2.21
18 | CC(CCNCCC12CC3CC(CC(C3)C1)C2)Nc1ccnc2cc(Cl)ccc12 (stereo unspecified) |  | 64 |  |  |  |  |  |  |  | 
19 | CC(CCCNCc1ccc(-c2csc3ccc(F)cc23)cc1)Nc1ccnc2ccccc12 (stereo unspecified) | 62 | 69 | Dose-dependent effect | 62 | 3.98 | 8.8 | Dose-dependent effect |  |  | 

Row | Structure (SMILES) | Activity [1] [%] | inhibition [2] [%] | inhibition [3] | Activity [4] [%] | chromatographic logD [5] | IC50 [6] [µM] | inhibition [7] | Activity [8] [%] | Activity [9] [%] | chromatographic logD [10]
20 | N#Cc1ccc2scc(-c3ccc(CNCCCCCCNc4ccnc5ccccc45)cc3)c2c1 | 43 | 75 | Dose-dependent effect | 36 | 3.85 | 3.3 | Dose-dependent effect |  |  | 
21 | CC(CCN(C)CC12CC3CC(CC(C3)C1)C2)Nc1ccnc2ccccc12 (stereo unspecified) | 46 | 51 | Dose-dependent effect | 47 |  | 5.2 | Dose-dependent effect |  |  | 
22 | CC(CCNc1ccnc2ccccc12)NCCC12CC3CC(CC(C3)C1)C2 (stereo unspecified) | 24 |  | Dose-dependent effect | 23 |  |  |  |  |  | 
23 | N#Cc1ccc(-c2ccc(-c3ccc(CNCCCCCCNc4ccnc5ccccc45)cc3)s2)cc1 | 48 | 70 to 80 | Dose-dependent effect | 22 |  | 3.4 | Dose-dependent effect |  |  | 3.08
24 | CN(CCCNc1ccnc2cc(Cl)ccc12)CC12CC3CC(CC(C3)C1)C2 | 56 | 71 | Dose-dependent effect | 51 | 3.24 | 8.8 | Dose-dependent effect | 46 | 39 | 
25 | CN(CCCCNc1ccnc2ccccc12)Cc1ccc(-c2csc3ccc(F)cc23)cc1 | 55 | 46 | Dose-dependent effect | 44 | 3.98 |  |  |  |  | 
26 | Fc1ccc2scc(-c3ccc(CNCCCCCCNc4ccnc5ccccc45)cc3)c2c1 |  | 56 |  |  |  |  |  |  |  | 
27 | CC(CCNCCC12CC3CC(CC(C3)C1)C2)Nc1c(F)cnc2cc(Cl)ccc12 (stereo unspecified) | 29 | 2 | Dose-dependent effect | 30 | 4.33 |  |  |  |  | 
28 | C#Cc1ccc(-c2ccc(-c3ccc(CNCCCCCCCCNc4ccnc5ccccc45)cc3)s2)cc1 |  | 53 |  |  |  |  |  |  |  | 
29 | CN(CCCNc1ccnc2ccccc12)CC12CC3CC(CC(C3)C1)C2 | 31 | 30 | Dose-dependent effect | 30 |  |  |  |  |  | 
30 | N#Cc1ccc(-c2ccc(-c3ccc(CNCCCCCCCCNc4ccnc5cc(Cl)ccc45)cc3)s2)cc1 |  | 14 |  |  |  |  |  |  |  | 
31 | CC(CCNc1ccnc2cc(Cl)ccc12)NCC12CC3CC(CC(C3)C1)C2 (stereo unspecified) | 30 | 65 | Dose-dependent effect | 29 | 3.4 | 2.7 | Dose-dependent effect |  |  | 
32 | N#Cc1ccc2c(-c3ccc(CNCCCCCCNc4ccnc5ccccc45)cc3)csc2c1 |  | 8 |  |  |  |  |  |  |  | 
33 | CC(=O)O[C@H]1C[C@H]2[C@@H]([C@H](OC(C)=O)C[C@@H]3C[C@H](N)CC[C@@]32C)[C@@H]2CC[C@H]([C@H](C)CCCNCCCC(=O)Nc3ccnc4cc(Cl)ccc34)[C@@]12C |  | 37 |  |  |  |  |  |  |  | 
34 | CC(=O)O[C@H]1C[C@H]2[C@@H]([C@H](OC(C)=O)C[C@@H]3C[C@H](N)CC[C@@]32C)[C@@H]2CC[C@H]([C@H](C)CCCN(C)CCCC(C)Nc3ccnc4ccccc34)[C@@]12C (mixture of isomers) | 41 | 85 | Dose-dependent effect | 20 |  | 0.7 | Dose-dependent effect |  |  | 2.38
35 | CC(=O)O[C@H]1C[C@H]2[C@@H]([C@H](OC(C)=O)C[C@@H]3C[C@H](N)CC[C@@]32C)[C@@H]2CC[C@H]([C@H](C)CCCN(C)CCCCNc3ccnc4ccccc34)[C@@]12C | 69 | 52 | Dose-dependent effect | 70 |  | 1.5 | Dose-dependent effect |  |  | 2.11
36 | CC(=O)O[C@H]1C[C@H]2[C@@H]([C@H](OC(C)=O)C[C@@H]3C[C@H](N)CC[C@@]32C)[C@@H]2CC[C@H]([C@H](C)CCCNCCCC(C)Nc3ccnc4ccccc34)[C@@]12C (mixture of isomers) | 69 | 71 | Dose-dependent effect | 67 |  | 2.7 | Dose-dependent effect | 38 | 22 | 2.28
37 | C#Cc1ccc(-c2ccc(-c3ccc(CNCCNc4ccnc5cc(Cl)ccc45)cc3)s2)cc1 |  | 19 |  |  |  |  |  |  |  | 
